Source: ChEMBL document CHEMBL1129483, “Antitumor 2-(aminocarbonyl)-1,2-bis(methylsulfonyl)-1-(2-chloroethyl)- hydrazines” (1996)
Where “and” joins values, the source holds several entries; their conditions need not be identical. Equal values may be shown once.

Columns and labels:
Assay type in all cases: functional
[1] = tested on: Mus musculus; assay: %60 day survivors were determined for the compound as the mouse […] at dose 15 mg/kg
Procedure, shortened: (§1)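 L1210 leukemia cells kept by serial passage in culture. 10^5 cells given ip to CD2F1 mice. Drug in 100% DMSO, at most 0.025 mL, given ip once daily for 6 consecutive days starting 24 h after implant. 5–10 mice per group, with vehicle-treated tumor-bearing controls. Value is the percentage of mice alive and symptom-free 60 days after tumor implant.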

[2] = tested on: Mus musculus; assay: Average survival time of treated /control mice*100 was determined at a daily dose of 5 mg/kg
Procedure, shortened: (§2)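 L1210 leukemia cells kept by serial passage in culture. 10^5 cells given ip to CD2F1 mice. Drug in 100% DMSO given ip once daily for 6 days starting 24 h after implant. 5–10 mice per group, with vehicle-treated controls. %T/C is average survival time of treated mice over controls ×100. 60-day survivors (cures) are excluded from the calculation.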

[3] = tested on: Mus musculus; assay: Average percent change in body weight from onset to termination of therapy at dose 15(mg/kg)
Procedure, shortened: (§3)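 CD2F1 mice implanted ip with 10^5 L1210 leukemia cells (kept by serial passage in culture and periodic ip passage in donor mice). Drug given ip in 100% DMSO, at most 0.025 mL, once daily for 6 consecutive days starting 24 h after implantation. Groups of 5–10 mice; vehicle-treated tumor-bearing controls. Body weight change is the average percent from onset to termination of therapy, used as a toxicity index.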

[4] = tested on: Mus musculus; assay: Average percent change in body weight from onset to termination of therapy at dose 5(mg/kg); procedure, shortened: as §3
[5] = tested on: Mus musculus; assay: Average survival time of treated /control mice*100 was determined at a daily dose of 15 mg/kg; procedure, shortened: as §2
[6] = tested on: Mus musculus; assay: Average percent change in body weight from onset to termination of therapy at dose 10(mg/kg); procedure, shortened: as §3
[7] = tested on: Mus musculus; assay: Average survival time of treated /control mice*100 was determined at a daily dose of 10 mg/kg; procedure, shortened: as §2
[8] = tested on: Mus musculus; assay: Average percent change in body weight from onset to termination of therapy at dose 20(mg/kg); procedure, shortened: as §3
[9] = tested on: Mus musculus; assay: Average percent change in body weight from onset to termination of therapy at dose 100(mg/kg); procedure, shortened: as §3
[10] = tested on: Mus musculus; assay: Average survival time of treated /control mice*100 was determined at a daily dose of 25 mg/kg; procedure, shortened: as §2
[11] = tested on: Mus musculus; assay: %60 day survivors were determined for the compound as the mouse […] at dose 50 mg/kg; procedure, shortened: as §1
[12] = tested on: Mus musculus; assay: %60 day survivors were determined for the compound as the mouse […] at dose 75 mg/kg; procedure, shortened: as §1
[13] = tested on: Mus musculus; assay: Average percent change in body weight from onset to termination of therapy at dose 50(mg/kg); procedure, shortened: as §3
[14] = tested on: Mus musculus; assay: %60 day survivors were determined for the compound as the mouse […] at dose 25 mg/kg; procedure, shortened: as §1
[15] = tested on: Mus musculus; assay: Average percent change in body weight from onset to termination of therapy at dose 25(mg/kg); procedure, shortened: as §3
[16] = tested on: Mus musculus; assay: %60 day survivors were determined for the compound as the mouse […] at dose 10 mg/kg; procedure, shortened: as §1
[17] = tested on: Mus musculus; assay: Average survival time of treated /control mice*100 was determined at a daily dose of 20 mg/kg; procedure, shortened: as §2
[18] = tested on: Mus musculus; assay: Average percent change in body weight from onset to termination of therapy at dose 75(mg/kg); procedure, shortened: as §3
[19] = tested on: Mus musculus; assay: Average survival time of treated /control mice*100 was determined at a daily dose of 50 mg/kg; procedure, shortened: as §2
[20] = tested on: Mus musculus; assay: Average survival time of treated /control mice*100 was determined at a daily dose of 150 mg/kg; procedure, shortened: as §2
[21] = tested on: Mus musculus; assay: %60 day survivors were determined for the compound as the mouse […] at dose 150 mg/kg; procedure, shortened: as §1
[22] = tested on: Mus musculus; assay: Average percent change in body weight from onset to termination of therapy at dose 150(mg/kg); procedure, shortened: as §3
[23] = tested on: Mus musculus; assay: %60 day survivors were determined for the compound as the mouse […] at dose 100 mg/kg; procedure, shortened: as §1
[24] = tested on: Mus musculus; assay: %60 day survivors were determined for the compound as the mouse […] at dose 5 mg/kg; procedure, shortened: as §1
[25] = tested on: Mus musculus; assay: %60 day survivors were determined for the compound as the mouse […] at dose 20 mg/kg; procedure, shortened: as §1
[26] = tested on: Mus musculus; assay: Average survival time of treated /control mice*100 was determined at a daily dose of 75 mg/kg; procedure, shortened: as §2
[27] = tested on: Mus musculus; assay: Average survival time of treated /control mice*100 was determined at a daily dose of 100 mg/kg; procedure, shortened: as §2

| SMILES | Survivors [1] [%] | T/C [2] [%] | Change [3] [%] | Change [4] [%] | T/C [5] [%] | Change [6] [%] | T/C [7] [%] | Change [8] [%] | Change [9] [%] | Survivors [11] [%] | Change [13] [%] | Change [15] [%] | Survivors [16] [%] | T/C [17] [%] | further results |
| --- | --- | --- | --- | --- | --- | --- | --- | --- | --- | --- | --- | --- | --- | --- | --- |
| CS(=O)(=O)N(CCCl)N(C(=O)NCCCCl)S(C)(=O)=O | 20 | 111 | -8.8 | -2.8 | 192 | -5.6 | 187 | – | – | – | – | – | – | – | – |
| CCOC(=O)C(C)NC(=O)N(N(CCCl)S(C)(=O)=O)S(C)(=O)=O (centres undefined) | – | 170 | -0.5 | -2 | 185 | -1.4 | 178 | -1.5 | -2.5 | 100 | -3.3 | -2.5 | 20 | 227 | T/C [10]: 239%; Survivors [12]: 80%; Survivors [14]: 60%; Change [18]: -2.5% |
| CCOC(=O)C(Cc1ccccc1)NC(=O)N(N(CCCl)S(C)(=O)=O)S(C)(=O)=O (centres undefined) | – | 147 | -1.9 | -2.5 | 160 | -0.5 | 165 | -1.9 | -2 | 60 | -2 | -0.9 | – | 174 | T/C [19]: 225%; T/C [20]: 169%; T/C [10]: 177%; Survivors [21]: 20%; Change [22]: -5%; Survivors [23]: 100% |
| C=CCNC(=O)N(N(CCCl)S(C)(=O)=O)S(C)(=O)=O | 100 | 184 | -2.9 | -1.6 | – | -2.1 | 394 | – | – | – | – | – | 40 | – | Survivors [24]: 20% |
| CS(=O)(=O)N(CCCl)N(C(=O)NCCCl)S(C)(=O)=O | 80 | – | -4 | – | 216 | -4.7 | – | -10.4 | – | – | – | – | 100 | 239 | Survivors [25]: 80% |
| CCOC(=O)CNC(=O)N(N(CCCl)S(C)(=O)=O)S(C)(=O)=O | – | 151 | -0.5 | -1.5 | 202 | -1.4 | 202 | -3.7 | -4 | 80 | -2.5 | -0.5 | 20 | – | T/C [26]: 119%; T/C [27]: 115%; Survivors [12]: 60%; Survivors [14]: 100%; Survivors [25]: 20%; T/C ([17]; 20 mg/kg): 191% and 138%; Change [18]: -1.5% |
| CNC(=O)N(N(CCCl)S(C)(=O)=O)S(C)(=O)=O [LAROMUSTINE] | 100 | 234 | -2.1 | 9.9 | – | -5.6 | – | – | – | – | – | – | 100 | – | Survivors [24]: 40% |
